SENP8 block-1: human SENP8 protease inhibitors, primary screen, biochemical, fluorescence, Nedd8 protein substrate, uHTS; Sentrin-specific protease 8 (Homo sapiens), Q96LD8; recombinant SENP8; inhibition, % at 20 µM; 360,000 tested, 0.64% active; in the data active = inhibition mostly above about 40%, no sharp cut-off; inactive = mostly below about 27%
Apaf1 inhib: inhibitors of human Apaf-1 apoptosome, primary screen, biochemical, DEVD-Rh110 fluorescence, uHTS | Apoptotic protease-activating factor 1 (Homo sapiens), O14727 | 330,000 tested, 0.71% active | reconstituted apoptosome caspase-3 activity | inhibition, % at 20 µM; active = inhibition of at least 40% at 20 µM
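Material: cell-free apoptosome with Apaf-1, procaspase-3 and caspase-9; Buffer or medium: Hepes pH 7.5 with detergent and BSA; Reagent: cytochrome c trigger plus (Z-DEVD)2-Rh110 caspase-3 substrate; Times: compound with Apaf-1, dATP, procaspase-3 30 min, then 50 min reaction, room temperature; Technique: Rh110 fluorescence intensity.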
SENP8 block-2: SENP8 protease inhibitors, primary screen, biochemical, luminescence; Sentrin-specific protease 8 (Homo sapiens), Q96LD8; purified SENP8, Z-RLRGG-aminoluciferin cleavage; inhibition, % at 10 µM; 330,000 tested, 1.2% active; AID 2540, 2010; in the data active = inhibition above about 50%
UBC13 inh: UBC13 polyubiquitin chain formation inhibitors, primary screen, biochemical, TR-FRET, uHTS; Ubiquitin-conjugating enzyme E2 N (Homo sapiens), P61088; inhibition, % at 20 µM; 330,000 tested, 0.47% active; in the data active = inhibition above about 45%, passing the limit was not always enough; inconclusive = no clear call, values can overlap the other calls
Target sequence (P61088 whole entry, looked up): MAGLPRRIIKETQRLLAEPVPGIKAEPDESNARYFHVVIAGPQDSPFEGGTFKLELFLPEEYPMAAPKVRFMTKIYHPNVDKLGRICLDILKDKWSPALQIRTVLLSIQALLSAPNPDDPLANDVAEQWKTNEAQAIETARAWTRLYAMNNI
SENP7 block: SENP7 protease inhibitors, primary screen, biochemical, luminescence, uHTS. Sentrin-specific protease 7 (Homo sapiens), Q9BQF6. recombinant SENP7, Z-RLRGG-aminoluciferin luminescence, 40 min. inhibition, % at 5 µM. 330,000 tested, 1.5% active. AID 434973, 2010;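 active = inhibition above about 50% at the single test dose, limit read from the data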
SENP6 inh: SENP6 protease inhibitors, primary screen, biochemical, luminescence, uHTS; Sentrin-specific protease 6 (Homo sapiens), Q9GZR1; Recombinant SENP6 catalytic domain, aminoluciferin luminescence; inhibition, % at 10 µM; 330,000 tested, 1.8% active; AID 2599, 2010;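 active = inhibition above about 50% at the single tested dose, limit read from the data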
Target sequence (Q9GZR1 628-1112 limits assumed): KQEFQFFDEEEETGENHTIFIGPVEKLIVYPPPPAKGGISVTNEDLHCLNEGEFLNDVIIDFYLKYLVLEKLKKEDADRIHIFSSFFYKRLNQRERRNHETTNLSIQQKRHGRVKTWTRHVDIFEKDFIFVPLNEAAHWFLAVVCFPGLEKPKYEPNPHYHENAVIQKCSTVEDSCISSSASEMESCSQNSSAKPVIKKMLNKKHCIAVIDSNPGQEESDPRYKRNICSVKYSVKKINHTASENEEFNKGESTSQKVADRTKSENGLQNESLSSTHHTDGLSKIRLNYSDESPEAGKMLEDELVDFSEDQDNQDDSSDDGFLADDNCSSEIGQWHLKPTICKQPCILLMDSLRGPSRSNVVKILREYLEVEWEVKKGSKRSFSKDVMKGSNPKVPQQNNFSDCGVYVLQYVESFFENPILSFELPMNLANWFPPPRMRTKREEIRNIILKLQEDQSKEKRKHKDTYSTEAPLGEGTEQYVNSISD
Casp3 counter: CASP3 inhibitor validation, counterassay for project on UBE2N polyubiquitination blockers, biochemical, one dose | inhibition, % at 20 µM | AID 488856, 2010 | shares compounds with UBC13 inh | Recombinant caspase-3, Caspase-Glo 3/7 luminescence, 60 min | 1,400 tested, 4% active;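 active = mean inhibition across replicates above about 26%, limit read from the data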
UBC13 confirm: UBC13 polyubiquitination inhibitors, single-point retest, confirmation, biochemical, TR-FRET, single concentration. shares compounds with UBC13 inh. inhibition, % at 10 µM. 1,400 tested, 68% active. AID 488859, 2010; in the data active = inhibition above about 45%; inconclusive = no clear call, values can overlap the other calls
Large screens that a line does not name were inactive (follow-up assays come after a bar, where shown). A selection: hits, their analogues and other compounds. The true share with any hit is near 3%.

C/C(=N\NC(=O)CSCc1ccc([N+](=O)[O-])cc1)c1ccccc1O	UBC13 inh 84 | Casp3 counter inactive | UBC13 confirm 95
COC(=O)CCC(=O)OC1(C)C(=O)C2=CN(c3ccc(OC)cc3)C(c3ccc(OC)cc3)=CC2=C(Br)C1=O (centres undefined)	none
NC1=NC[C@H](Cc2ccc(O)cc2)N1CCc1cccc2ccccc12	UBC13 inh 61.2 | Casp3 counter inactive | UBC13 confirm 50.1
CCOC(=O)Cc1cc(=O)[nH]c(Nc2nc3ccccc3o2)n1	UBC13 inh 82 | Casp3 counter 45 | UBC13 confirm 93
COc1ccc2sc(N(CCCN(C)C)C(=O)c3ccc(S(=O)(=O)N4CCc5ccccc5C4)cc3)nc2c1	UBC13 inh 75.4 | Casp3 counter inactive | UBC13 confirm 110.2
O=C(NCc1cccc(C(F)(F)F)c1)C1C(=O)Nc2ccccc2C(=O)N1Cc1ccccc1 (centres undefined)	none (no result: Apaf1 inhib, SENP8 block-2, UBC13 inh, SENP7 block, SENP6 inh)
Cc1ccc(NC(=O)C(=O)Nc2ccc(C)cn2)nc1	none
CN(Cc1ccccc1)C(=O)CCSc1nc(-c2ccc3c(c2)OCO3)cc(C(F)(F)F)n1	UBC13 inh 46 | Casp3 counter inactive | UBC13 confirm inactive
Cc1cccc(N(C(=O)c2snc(C(N)=O)c2N)C(C(=O)NCC2CCCO2)c2cccs2)c1 (centres undefined)	UBC13 inh 62 | Casp3 counter inactive | UBC13 confirm 71
CCOc1ccccc1NC(=O)COc1cccnc1[N+](=O)[O-]	UBC13 inh 51 | Casp3 counter inactive | UBC13 confirm inactive
COc1ccc(NC(=O)C2(C)Cc3c(-c4ccc(N(C)C)cc4)ccnc3O2)cn1 (centres undefined)	none (no result: Apaf1 inhib, SENP8 block-2, UBC13 inh, SENP7 block, SENP6 inh)
O=C1c2cccc3cccc(c23)C(=O)N1CC1CCN(CC(O)COCc2ccc3c(c2)OCO3)CC1 (centres undefined)	UBC13 inh 94.6 | Casp3 counter inactive | UBC13 confirm 102.8
CCOC(=O)N1CCC(NC(=O)c2cc(C)c3c(C)nn(-c4ccccc4)c3n2)CC1	UBC13 inh 45 | Casp3 counter inactive | UBC13 confirm inactive
CCOc1ccccc1N1CCN(C(=O)c2ccccc2)CC1	none
CN(C)CCCN(C(=O)c1ccc(S(=O)(=O)N2CCc3ccccc3C2)cc1)c1nc2c(F)cccc2s1	none
O=C(Nc1ccc2c(c1)OCO2)c1cc(C2CCCCN2S(=O)(=O)c2cccs2)on1 (centres undefined)	none (no result: Apaf1 inhib, SENP8 block-2, UBC13 inh, SENP7 block, SENP6 inh)
Cc1cc(C(=O)NNC(=S)NC(=O)/C=C/c2ccccc2Cl)n[nH]1	UBC13 inh 91.6 | Casp3 counter inactive | UBC13 confirm 88.8
CCN(CC)CCOC(=O)c1ccc(NC(=O)c2cn(-c3ccccc3)nc2-c2cccs2)cc1	UBC13 inh 96 | Casp3 counter inactive | UBC13 confirm 111
C[C@@]12CC[C@@H](C3=C(CCC3)C1)N2c1ccccc1	none (no result: Apaf1 inhib, SENP8 block-2, UBC13 inh, SENP7 block, SENP6 inh)
Cc1ccc(-c2oc3ncnc(N)c3c2-c2ccc(C)cc2)cc1	UBC13 inh 88 | Casp3 counter inactive | UBC13 confirm 82
O=C(NC1CCCCC1)C(C1CC1)N1CCc2ccccc2C1 (centres undefined)	none (no result: Apaf1 inhib, SENP8 block-2, UBC13 inh, SENP7 block, SENP6 inh)
O=C(NCCCN1CCOCC1)c1ccc2c(=O)n(Cc3cccc(Br)c3)c(=S)[nH]c2c1	UBC13 inh 49 | Casp3 counter inactive | UBC13 confirm 60
C#CCN(C[C@@H]1[C@@H](OC(=O)NCc2ccco2)[C@@H](OC(=O)NCc2ccco2)CN(C(=O)OC(C)C)N1C(=O)OC(C)C)S(=O)(=O)c1ccc(C)cc1	none (no result: Apaf1 inhib, SENP8 block-2, UBC13 inh, SENP7 block, SENP6 inh)
CC(C)(C)S(=O)N1Cc2cc(C(=O)N3CCc4ccccc4C3)nc(-c3cccc(-c4cccnc4)c3)c2[C@@H]1CCO (some centres undefined)	none (no result: Apaf1 inhib, SENP8 block-2, UBC13 inh, SENP7 block, SENP6 inh)
CCCN=C(C)c1c(-c2ccccc2)[nH]n(-c2nc3ccccc3s2)c1=O	none
COc1ccc(C[C@H]2CN3C(=NC[C@@H]3Cc3ccc(O)cc3)N2C[C@H](C)NC(=O)c2ccc(C)c(Br)c2)cc1	UBC13 inh 59 | Casp3 counter inactive | UBC13 confirm 52
C/C(CC(=O)Nc1ccccn1)=N\NC(=O)C(=O)Nc1cccc(C)c1	none
CCOc1ccc(NC(=O)CN(C)C(=O)c2ccc(COc3ccccc3)o2)cc1OCC	none
O=C(c1cc(-c2cccs2)on1)N1CCOCC1	none
COc1cc2nc(N3CCN(c4cc(C)ccc4C)CC3)nc(N)c2cc1OC	none
CCc1nc2c(OCc3ccc(Cl)cc3)cccn2c1N(C=O)Cc1ccccc1	none (no result: Apaf1 inhib, SENP8 block-2, UBC13 inh, SENP7 block, SENP6 inh)
CNC(=O)C[C@H]1C(=O)N(Cc2ccccc2)C[C@@H]1C	none (no result: Apaf1 inhib, SENP8 block-2, UBC13 inh, SENP7 block, SENP6 inh)
COc1ccc(OC)c(C(O)c2ncc(-c3ccccc3OC)[nH]2)c1 (centres undefined)	none (no result: Apaf1 inhib, SENP8 block-2, UBC13 inh, SENP7 block, SENP6 inh)
Cc1ccc2cc3c(nc2c1)N(c1ccccc1)CC3	UBC13 inh 46 | Casp3 counter inactive | UBC13 confirm inactive
CC1(C)Cc2c(c(N3CCOCC3)nc3sc4c(=O)[nH]cnc4c23)CS1	UBC13 inh 49.7 | Casp3 counter inactive | UBC13 confirm 54.5
Nc1nc2c(Br)ccc(Br)c2cc1C(=O)NCc1cccc2ccccc12	none (no result: Apaf1 inhib, SENP8 block-2, UBC13 inh, SENP7 block, SENP6 inh)
CCN1CCN(Cc2ccc(NC(=O)c3cc(NC(=O)c4cnn(-c5ccccc5)c4N)cc(OC)c3)cc2C(F)(F)F)CC1	UBC13 inh 78.6 | Casp3 counter inactive | UBC13 confirm 50.4
COc1ccc(Nc2nc(N3CCCC3)c3ccccc3n2)cc1	UBC13 inh 51 | Casp3 counter inactive | UBC13 confirm 49
O=C(NNC(=S)NC(=O)c1ccccc1[N+](=O)[O-])c1ccccc1Cl	UBC13 inh 48.5 | Casp3 counter inactive | UBC13 confirm inactive
N/C(=N\OC(=O)c1ccncc1)c1cccc([N+](=O)[O-])c1	none
C#CCOCCOCCOCCNc1nc(N2CCN(C(=O)CCCCCCCCCCNC(=O)[C@@H](CCSC)n3cc(CCO)nn3)CC2)nc(N2CCN(C(=O)CCCCCCCCCCNC(=O)[C@H](CCCN=C(N)N)n3cc(C[C@@H](C)CC)nn3)CC2)n1	Apaf1 inhib 62.0, UBC13 inh 127.7 | Casp3 counter inactive | UBC13 confirm 123.0
CC1=CC(C)(C)n2c(O)c(N=NC(N)=S)c3cc(C)cc1c32	UBC13 inh 56.8 | Casp3 counter inactive | UBC13 confirm 52.0
Cc1ccc(C(=O)NCCN2C3=NC[C@H](Cc4ccc(O)cc4)N3C[C@H]2Cc2ccc(O)cc2)cc1Br	UBC13 inh 54.8 | Casp3 counter inactive | UBC13 confirm inactive
Cn1c(=O)c2c(ncn2Cc2ccccc2)n(C)c1=O	UBC13 inh 50 | Casp3 counter inactive | UBC13 confirm inactive
C[C@H](CO)N1C[C@H](C)[C@H](CN(C)C(=O)Nc2ccccc2F)OCc2cnnn2CCCC1=O	none (no result: Apaf1 inhib, SENP8 block-2, UBC13 inh, SENP7 block, SENP6 inh)
COCC(=O)Oc1cc(-c2ccc(C)cc2C)c(OC(=O)COC)c(-c2ccc(C)cc2C)c1	none (no result: Apaf1 inhib, SENP8 block-2, UBC13 inh, SENP7 block, SENP6 inh)

Screening data from PubChem BioAssay.
